Source: PubChem BioAssay (several laboratories)
L major viab: Leishmania major promastigote growth inhibition, primary screen; 9% of 200,000 active; AID 1063, 2008; Leishmania major promastigotes, resazurin fluorescence viability; inhibition, % at 10 µM; in the data active = inhibition above about 50%;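 also: promastigotes grown with compound for 44 hours at 28 °C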
WT yeast gro inh: growth inhibition of WT strain, primary screen, mitochondrial fusion inhibitor project, WT and mutant strains, chemical genetic. mitochondrial fusion phenotypic screen. inhibition, % at 10 µM. 2.1% of 190,000 active; in the data active = inhibition above about 58%; tested in S. cerevisiae
Diaphorase act: compounds boosting diaphorase resazurin reduction – biochemical, uHTS, resorufin fluorescence, counter-screen for diaphorase-coupled primary assays, primary screen; Diaphorase/resazurin coupled assay, 16 min; stronger effect = higher value; 1 = vehicle wells, 0 = NADH-free wells; activation factor at 20 µM; 0.005% of 190,000 active; AID 1229, 2008;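 active = diaphorase activity raised at least twofold by the compound at 20 µM; inactive = activation factor below 2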
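Test system: Clostridium kluyveri diaphorase, purified enzyme. Buffer or medium: 50 mM HEPES pH 7.4 buffer plus MgCl2 and Tween 20. Also added: 0.114 mM NADH and 0.1 mM resazurin, final amounts. Dosing: compound 20 µM once, DMSO 1%. Schedule: 16 min enzyme reaction, ambient temperature. Detection: fluorescence of resorufin, 544 nm excitation, 590 nm emission.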
Diaphorase inh: diaphorase inhibitors and chemical oxidizers, primary screen, counter-screen for diaphorase-coupled primary assays, biochemical, uHTS, resorufin fluorescence | diaphorase resazurin-to-resorufin fluorescence, NADH, 16 min; bacterial (C. kluyveri) enzyme, not human | inhibition, % at 20 µM | 0.69% of 190,000 active;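 active = primary screen inhibition at 20 µM above a set limit, cut at about 50% in these data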;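 also: plate controls were DMSO with full reaction for no effect and wells lacking NADH for full effect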
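Assay system: diaphorase enzyme from Clostridium kluyveri; Input: enzyme working solution with 0.14 U/mL diaphorase; Timing: 16 min at room temperature; Technique: resorufin fluorescence, excitation 544 nm, emission 590 nm; Benchmarks: positive control minus NADH, DMSO neutral control.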
KCC2 mod: KCC2 cotransporter modulators, thallium flux, primary screen, cell-based, HEK293 KCC2, FluoZin-2 fluorescence, MLSMR. Solute carrier family 12 member 5 (Homo sapiens), Q9H2X9. KCC2 cells, thallium flux FluoZin-2 fluorescence. B-score of Tl+ flux slope (higher = more flux/activation; lower = inhibition) at 10 µM. 2.2% of 190,000 active;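 active = thallium flux slope and its plate-corrected score both differing from the plate sample mean at a set confidence after two filtering rounds, in either direction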;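 also: slope of fluorescence scaled to starting intensity during 10 to 20 s after thallium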
Target sequence (Q9H2X9 whole entry, looked up): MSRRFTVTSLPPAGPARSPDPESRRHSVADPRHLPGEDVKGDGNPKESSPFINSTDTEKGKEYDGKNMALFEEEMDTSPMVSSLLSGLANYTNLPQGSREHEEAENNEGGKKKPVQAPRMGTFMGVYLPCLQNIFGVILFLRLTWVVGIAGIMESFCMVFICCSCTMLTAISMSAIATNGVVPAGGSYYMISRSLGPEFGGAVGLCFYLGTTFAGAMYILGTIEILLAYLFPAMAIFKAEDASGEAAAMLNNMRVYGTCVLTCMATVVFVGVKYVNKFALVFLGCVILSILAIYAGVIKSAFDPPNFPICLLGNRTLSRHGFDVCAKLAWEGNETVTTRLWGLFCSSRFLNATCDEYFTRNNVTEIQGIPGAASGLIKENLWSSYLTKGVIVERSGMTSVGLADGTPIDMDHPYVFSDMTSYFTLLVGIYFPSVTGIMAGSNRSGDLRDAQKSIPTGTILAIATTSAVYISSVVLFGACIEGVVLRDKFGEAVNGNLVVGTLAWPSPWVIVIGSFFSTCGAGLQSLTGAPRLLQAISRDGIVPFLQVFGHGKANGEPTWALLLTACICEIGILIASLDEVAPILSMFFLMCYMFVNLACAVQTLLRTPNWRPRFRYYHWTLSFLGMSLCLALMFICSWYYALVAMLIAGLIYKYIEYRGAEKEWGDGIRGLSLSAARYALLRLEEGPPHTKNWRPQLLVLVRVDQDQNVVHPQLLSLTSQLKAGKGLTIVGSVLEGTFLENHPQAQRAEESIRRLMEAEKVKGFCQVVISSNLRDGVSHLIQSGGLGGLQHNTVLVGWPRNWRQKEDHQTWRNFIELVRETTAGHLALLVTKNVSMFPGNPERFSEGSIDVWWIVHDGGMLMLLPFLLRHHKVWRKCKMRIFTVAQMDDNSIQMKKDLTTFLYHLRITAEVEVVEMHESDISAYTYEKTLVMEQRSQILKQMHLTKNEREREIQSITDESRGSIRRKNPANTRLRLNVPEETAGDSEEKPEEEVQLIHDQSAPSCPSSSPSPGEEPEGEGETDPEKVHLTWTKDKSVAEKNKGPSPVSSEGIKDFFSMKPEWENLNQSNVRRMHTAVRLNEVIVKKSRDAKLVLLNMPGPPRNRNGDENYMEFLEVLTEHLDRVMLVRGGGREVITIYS
ROMK mod: ROMK potassium channel modulators, primary screen, cell-based, thallium flux, MLSMR library. ATP-sensitive inward rectifier potassium channel 1 (Homo sapiens), P48048. Tet-inducible ROMK, thallium flux fluorescence; actives lie on both sides. B-score at 10 µM. 2% of 130,000 active. AID 1918, 2009;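 active = signal ratio slope over the read window, or its plate-corrected B-score, at least 3 SD from the plate mean, either direction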;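 also: B-score of the F/F0 ratio slope over 7 to 12 s after thallium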
KCC2 sec1: KCC2 modulators in sodium-free buffer, confirmation, cell-based, HEK293 KCC2, thallium flux, secondary assay. shares compounds with KCC2 mod. FluoZin2 fluorescence; stronger effect = higher value. normalised thallium flux (F/F0 slope) at 10 µM. 15% of 3,700 active. AID 1713, 2009;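 active = thallium flux slope above the same plate's solvent-only control mean plus 3 SD; inconclusive = the two replicate wells disagree; inactive = no significant difference from solvent-only control wells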
KCC2 bumet counter: thallium flux persisting under bumetanide in KCC2 cells, confirmation, counter-screen for KCC2 modulator project, cell-based, HEK293 KCC2, FluoZin2, secondary assay 3; shares compounds with KCC2 mod; HEK293-KCC2 + bumetanide/ouabain; stronger effect = higher value; normalized thallium flux at 10 µM; 49% of 3,700 active;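 active = thallium entry rate above the same plate's blocked-transporter control wells by more than 3 SD; inconclusive = the two repeat wells disagree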;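 also: raw slope of fluorescence over initial fluorescence between 10 and 20 s after thallium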
KCC2 sec2: KCC2 modulators without ouabain present, confirmation, cell-based, HEK293 KCC2, thallium flux, FluoZin2, secondary assay 2; shares compounds with KCC2 mod; thallium flux FluoZin2 fluorescence; actives lie on both sides; F/F0 rise rate, 10–20 s post-thallium; normalized thallium flux at 10 µM; 23% of 3,700 active;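 active = thallium flux slope more than 3 SD above or below the plate's solvent-only control mean, mostly below; inconclusive = the two repeat wells disagreed; inactive = no significant shift from solvent-only controls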;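 also: raw slope with 0.1% DMSO as baseline and bumetanide as block control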
HEK counter1: thallium flux modulation in parental HEK cells, confirmation, counter-screen for KCC2 modulator project, cell-based, counterscreen 1. 46% of 3,700 active. HEK293 parental cells, thallium flux FluoZin2, ouabain; baseline-ratio fluorescence slope, 10–20 s after thallium. thallium flux rate (normalised fluorescence) at 10 µM. shares compounds with KCC2 mod;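 active = thallium flux rate significantly above the same plate's solvent-only control wells, beyond their mean plus 3 SD; inconclusive = the two replicate wells gave conflicting results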
KCC2 ouabain: KCC2 inhibitors and activators, ouabain retest, confirmation, HEK-KCC2 cells | shares compounds with KCC2 mod | HEK293-KCC2, thallium flux FluoZin2 fluorescence; bidirectional: low = inhibitor, high = activator | raw Tl+ flux slope (below DMSO = inhibition, above = activation) at 10 µM | 48% of 3,700 active | AID 1717, 2009;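 active = thallium flux slope beyond 3 SD from same-plate DMSO control mean in most replicates, usually higher, sometimes lower; inconclusive = repeat tests gave conflicting results; inactive = no significant difference from controls in most replicates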;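 also: slope of initial-normalized fluorescence between seconds 10 and 20 after thallium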
HEK293 Tl flux2: native HEK Tl+ uptake effects, second counter-screen – HEK cells, counterscreen 2, counter-screen for KCC2 modulator project, confirmation | shares compounds with KCC2 mod | HEK293 parental, thallium flux FluoZin-2 fluorescence slope | thallium flux slope at 10 µM | 33% of 3,700 active | AID 1718, 2009;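 active = thallium flux slope above the same plate's solvent-control mean plus 3 SD in both duplicate wells; inconclusive = duplicate wells that disagreed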;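 also: run without ouabain in cells lacking the KCC2 cotransporter; slope of fluorescence scaled to its starting value between 10 and 20 s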
Starred values were filed as active, the others as inactive; ? = inconclusive; nt = no result shown. Rows were chosen to be rich in hits. Some 12% of all compounds tested hit in one or more screens of this group.

SMILES | L major viab | WT yeast gro inh | Diaphorase act | Diaphorase inh | KCC2 mod | ROMK mod | KCC2 sec1 | KCC2 bumet counter | KCC2 sec2 | HEK counter1 | KCC2 ouabain | HEK293 Tl flux2
CCC(CC)C(=O)Nc1cc(=O)n(C)c(=O)n1C | 4 | 1 | 1 | -2 | 4.1* | nt | 0.0062 | 0.0049 | 0.028 | 0.0078 | 0.019 | 0.011
O=C(OCC(=O)N1CCN(C(=O)c2ccco2)CC1)c1sc2ccccc2c1Cl | -4 | -1 | 0.8 | 19 | -4* | nt | 0.0066 | ? | ? | 0.0084 | 0.018 | 0.012
O=C(O)/C=C/c1ccccc1Oc1ccc(Cl)cc1Cl | -12 | -2 | 0.8 | 22 | -6.6* | 2.1 | 0.0051 | 0.006* | 0.021* | 0.0068 | ? | 0.01
O=C(O)CCC(=O)Nc1ccc(C(=O)OC2CCCCC2)cc1 | -1 | 1 | 0.8 | 16 | 0.83 | nt | nt | nt | nt | nt | nt | nt
Cc1cccc(NC(=S)N=Nc2c(O)n(C)c3ccc(S(=O)(=O)N4CCOCC4)cc23)c1 | 11 | 39 | 0.9 | 14 | 11* | 0.038 | ? | 0.055* | 0.031 | 0.019* | 0.026 | ?
CCCCCCCCc1nc(SC(C)C(=O)O)n[nH]1 (stereo not given) | -10 | -7 | 0.9 | 5 | -0.57 | 0.77 | nt | nt | nt | nt | nt | nt
CS(=O)(=O)N(CC(O)CON=C1c2ccccc2-c2ccccc21)c1ccc(F)cc1 (stereo not given) | -2 | -13 | 0.8 | 22 | nt | -0.6 | 0.006 | 0.0046 | 0.031 | ? | 0.019 | 0.01
Cc1ccc(Cn2c(SCC(=O)Nc3cc(C)on3)nc3ccccc3c2=O)cc1 | 8 | 14 | 1 | 2 | nt | 0.039 | 0.0065 | 0.0054 | ? | 0.016* | 0.027* | 0.019*
CCCCNC(=S)N/N=C/c1sccc1C | -5 | 11 | 0.9 | 5 | 10* | nt | 0.01 | 0.017* | 0.034 | 0.019* | ? | ?
Cc1cc[n+](Cc2ccc([N+](=O)[O-])cc2)cc1 | -8 | 8 | 1 | 0 | 0.86 | 0.69 | nt | nt | nt | nt | nt | nt
Clc1ccc(Cl)c(-c2ccc(/C=N/c3ncn[nH]3)o2)c1 | 21 | 18 | 0.8 | 21 | -1 | -2.1 | nt | nt | nt | nt | nt | nt
C1CNCCOCCNCCN1 | -3 | 56 | 1 | 4 | -0.79 | nt | nt | nt | nt | nt | nt | nt
COc1ccccc1NC(NC(=O)c1cccnc1)C(Cl)(Cl)Cl (stereo not given) | 17 | 25 | 0.9 | 11 | nt | nt | nt | nt | nt | nt | nt | nt
Cc1c(C(=O)OC(C)C)sc(N)c1C(=O)OC(C)C | -1 | -13 | 0.8 | 20 | 0.0099 | -0.42 | nt | nt | nt | nt | nt | nt
CN(C)c1cccc(C(=O)NNC(=S)NC2CC3CCC2C3)c1 (stereo not given) | -3 | -12 | 1 | 5 | nt | 1.4 | nt | nt | nt | nt | nt | nt
C/C=C/Cn1c(SCCCc2ccccc2)nc2c1c(=O)[nH]c(=O)n2C | 9 | 18 | 0.8 | 25 | -5.1* | nt | 0.0067 | 0.0039 | ? | 0.0054* | ? | 0.0086*
CCC(C)(C)NC(=O)C(c1cccnc1)N(C(=O)c1csnn1)c1ccccc1 (stereo not given) | -1 | -1 | 1.1 | -6 | 1.6 | 1.4 | nt | nt | nt | nt | nt | nt
Cn1c(=O)[nH]c(=O)c2c1nc1n2CC(COc2ccc3ccccc3c2)O1 (stereo not given) | nt | nt | nt | nt | -0.24 | 0.6 | nt | nt | nt | nt | nt | nt
COc1cc2c(C)nc3c(c(C)nn3-c3ccccc3)c2cc1OC | 1 | -2 | 1.2 | -16 | nt | -0.033 | nt | nt | nt | nt | nt | nt
CCCc1sc(N)nc1-c1ccc(C)cc1 | 49 | 6 | 1 | -1 | -2 | -0.026 | nt | nt | nt | nt | nt | nt
CCOc1ccccc1NC(=O)COC(=O)CC(NC(N)=O)c1ccc(Cl)cc1 (stereo not given) | -2 | -17 | 0.9 | 14 | 0.58 | 0.33 | nt | nt | nt | nt | nt | nt
CCOC(=O)c1ccc2c(c1)[nH]c(=S)n2CC | -4 | -13 | 0.9 | 8 | 4* | 0.025 | 0.0057 | 0.019* | 0.033 | 0.013* | ? | 0.016*
Nn1c(Cc2cccc3ccccc23)nnc1SCC(=O)NC1CCS(=O)(=O)C1 (stereo not given) | 11 | 10 | 0.9 | 13 | 5.7* | nt | 0.0092 | 0.0056 | 0.036 | 0.0083 | 0.019 | 0.012
Cc1ccc(NC(=O)c2ccc(F)cc2F)cc1NS(C)(=O)=O | nt | nt | nt | nt | 0.43 | 2.2 | nt | nt | nt | nt | nt | nt
COc1ccc(CCNC(=O)C2CC(=O)N(c3ccc(F)cc3)C2)cc1OC (stereo not given) | -6 | nt | 0.8 | 17 | -0.029 | nt | nt | nt | nt | nt | nt | nt
COC(=O)c1ccc(Cn2c(O)c(N=NC(N)=S)c3ccccc32)o1 | nt | nt | nt | nt | 7.1* | 1.1 | ? | 0.03* | 0.035 | 0.016* | 0.027 | ?
CC(=O)Nc1ccc(S(=O)(=O)N2CCN(C(C)CCc3ccccc3)CC2)cc1 (stereo not given) | 86* | 7 | 0.7 | 29 | nt | -1.3 | 0.016 | 0.0049 | 0.021* | 0.0076 | 0.014 | 0.01
CC(=O)Nc1cccc(C(=O)OCc2ccc(C(=O)Oc3ccc(Cl)cc3)cc2)c1 | 0 | 2 | 1 | 4 | 1 | nt | nt | nt | nt | nt | nt | nt
O=C(NCCCN1CCc2ccccc2C1)C1CCN(S(=O)(=O)N2CCC3(CC2)OCCO3)CC1 | -4 | 9 | 1 | -1 | -0.05 | 0.26 | nt | nt | nt | nt | nt | nt
